# Results taken from ChEMBL document CHEMBL1782026, “Synthesis and biological evaluation of 1α,25-dihydroxyvitamin D(3) analogues hydroxymethylated at C-26” (2011).
# Calls of active or inactive are those of the source. The rule behind the calls is not given here.
# How the values were obtained:
# MCF7 [1] = test: Antiproliferative activity against human MCF7 cells assessed as DNA level at 100 nM measured after 6 days by calorimetric analysis; assay type: functional; conditions: MCF7, 144 h, read-out: GI
# Procedure, shortened: (§1)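 MCF-7 cells in DMEM F12 with 5% FBS at 37 °C, 5% CO2, seeded at 100 000 cells/well in six-well plates. After 24 h, treated in triplicate for 6 days with graded doses or 0.1% ethanol vehicle; medium and ligand replaced every other day. DNA content by Burton assay, expressed as percent of vehicle control; three independent experiments, mean ± SD.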
# SW480-ADH [2] = test: Induction of E-cadherin expression in human SW480-ADH cell at 10^-7 M after 48 hrs by Western blot analysis; assay type: functional, cell-based
# Procedure, shortened: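 SW480-ADH cells grown in RPMI with 10% FCS, GlutaMAX and penicillin/streptomycin. Treated 48 h at 10^-7 M in charcoal-treated FCS medium; controls received matching vehicle. Anti-E-cadherin Western blot with β-tubulin as loading control and ECL detection. Values are mean fold-increase from two experiments.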
# [3] = molecular target: T1, Vitamin D3 receptor (Homo sapiens) (UniProt P11473); test: Transactivation of human VDR transfected in human SW480-ADH cells assessed as vitamin D response element-mediated transcriptional activity measured 8 hrs post infection by luciferase reporter gene assay; assay type: cell-based
# T1 sequence (whole entry): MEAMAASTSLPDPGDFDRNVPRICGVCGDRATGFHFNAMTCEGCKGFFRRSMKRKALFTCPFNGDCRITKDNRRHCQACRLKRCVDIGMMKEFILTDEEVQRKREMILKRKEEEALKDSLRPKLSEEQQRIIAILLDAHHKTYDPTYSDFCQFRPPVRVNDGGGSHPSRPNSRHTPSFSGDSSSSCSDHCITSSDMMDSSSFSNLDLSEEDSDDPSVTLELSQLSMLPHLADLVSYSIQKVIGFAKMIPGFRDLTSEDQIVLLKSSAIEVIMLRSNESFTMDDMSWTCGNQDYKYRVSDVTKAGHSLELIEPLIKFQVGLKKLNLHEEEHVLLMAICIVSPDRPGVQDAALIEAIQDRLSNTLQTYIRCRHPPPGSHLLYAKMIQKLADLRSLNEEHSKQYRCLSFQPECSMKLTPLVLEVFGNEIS
# Procedure, shortened: (§2)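 SW480-ADH cells, transfected in triplicate (JetPEI) with 4VDRE-DR3-tk-LUC reporter, four tandem consensus DR3 VDREs upstream of HSV tk promoter. Treated with graded concentrations in charcoal-treated FCS medium, read at 8 or 48 h. Firefly luciferase normalized to Renilla by dual luciferase assay; mean ± SD, n = 3.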
# [4] = molecular target: T1, Vitamin D3 receptor (Homo sapiens); test: Transactivation of human VDR transfected in human SW480-ADH cells assessed as vitamin D response element-mediated transcriptional activity measured 48 hrs post infection by luciferase reporter gene assay; assay type: cell-based; procedure, shortened: as §2
# [5] = molecular target: T1, Vitamin D3 receptor (Homo sapiens); test: Transactivation of human VDR transfected in african green monkey COS7 cells after 24 hrs by luciferase reporter gene assay; assay type: cell-based; conditions: COS-7
# Procedure, shortened: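 Transfected 16 h (Polyfect) with 62.5 ng WT VDR expression plasmid and 125 ng rat 24-hydroxylase promoter VDRE-luciferase. Then treated 24 h with graded concentrations in DMEM with 1% bovine growth serum, lysed, and assayed by dual luciferase; ±SD.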
# SW480-ADH [6] = test: Induction of differentiation of human SW480-ADH cells to adhesive epithelial phenotype at 10^-7 M after 48 hrs by phase-contrast microscopy; assay type: functional, cell-based
# Procedure, shortened: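 SW480-ADH cells in RPMI/10% FCS were exposed for 48 h to 10^-7 M compound or vehicle in charcoal-treated FCS medium. Adhesive epithelial morphology was judged by phase-contrast microscopy; a representative experiment is shown.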
# MCF7 [7] = test: Antiproliferative activity against human MCF7 cells assessed as DNA level measured after 6 days by calorimetric analysis; assay type: functional, cell-based; procedure, shortened: as §1
# MCF7 [8] = test: Antiproliferative activity against human MCF7 cells assessed as DNA level at 1 nM measured after 6 days by calorimetric analysis; assay type: functional; conditions: MCF7, 144 h, read-out: GI; procedure, shortened: as §1
# MCF7 [9] = test: Antiproliferative activity against human MCF7 cells assessed as DNA level at 10 nM measured after 6 days by calorimetric analysis; assay type: functional; conditions: MCF7, 144 h, read-out: GI; procedure, shortened: as §1
Structure (SMILES),inhibition of growth at 0.1 µM (MCF7 [1]) [%],Activity (SW480-ADH [2]),Activity [3],Activity [4],Activity [5],Activity (SW480-ADH [6]),growth inhibition (GI) (MCF7 [7]),inhibition of growth at 0.001 µM (MCF7 [8]) [%],inhibition of growth at 0.01 µM (MCF7 [9]) [%]
C=C1/C(=C\C=C2/CCC[C@]3(C)[C@@H]([C@H](C)CCC[C@@](C)(O)[C@@H](C)CO)CC[C@@H]23)C[C@@H](O)C[C@@H]1O,65,Active,Dose-dependent effect,Dose-dependent effect,Active,Active,–,–,–
C=C1/C(=C\C=C2/CCC[C@]3(C)[C@@H]([C@H](C)CCCC(C)(C)O)CC[C@@H]23)C[C@@H](O)C[C@@H]1O [CALCITRIOL],66,–,–,–,–,–,Dose-dependent effect,15,50
C=C1/C(=C\C=C2/CCC[C@]3(C)[C@@H]([C@H](C)CCC[C@@](C)(O)CCO)CC[C@@H]23)C[C@@H](O)C[C@@H]1O,53,Active,Dose-dependent effect,Dose-dependent effect,–,Active,–,–,–
